Screening results deposited in PubChem by several laboratories.
Runt-CBFb FRET: blocks binding of human RUNX1 Runt domain to CBFb; Q01196+Q13951; Cerulean-Runt/Venus-CBFb FRET ratio 530/480, 1 h; inhibition, % at 20 µM; hit rate 0.46% among 220,000;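 active = inhibition over about 50% at 20 µM in the single-dose screen, limit read from the data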;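 note: 0% = DMSO wells and 100% = excess unlabeled CBFb competitor control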
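Measured by: fluorescence energy transfer, 422 nm excitation, 530/480 nm emission; test system: Cerulean-tagged RUNX1 Runt domain (FRET donor) fusion protein; buffer or medium: Tris pH 7.5 buffer with BSA; compound: one dose, 20 µM compound, 1% DMSO; times: two 1 h room-temperature incubations shielded from light; benchmarks: unlabeled CBFb 5 µM, positive control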
Runt-SMMHC FRET: blocks binding of human RUNX1 Runt domain to CBFb-SMMHC. Q01196+Q13951. Cerulean-Runt/Venus-CBFb-SMMHC FRET ratio 530/480, 1 h. inhibition, % at 20 µM. hit rate 0.74% among 220,000;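 active = mean inhibition across duplicate retests at 20 µM reaching about 50%, limit read from the data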;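 note: 0% = DMSO wells and 100% = wells with excess untagged CBFb-SMMHC; inhibitors lower the FRET ratio by blocking Runt binding to CBFb-SMMHC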
RanGTP-Impb inh: inhibitors of RanGTP-importin-beta interaction, primary screen, biochemical, FRET, CFP-Ran, YFP-importin-beta, homogeneous. cell-free CFP-Ran/YFP-importin-beta FRET ratio. inhibition, % (test concentration not listed). hit rate 1.1% among 300,000. AID 2216;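 active = more than half of the replicate wells show a fall in the fluorescence ratio signal beyond about 16%, limit read from the data, passing the limit was not always enough; inconclusive = exactly half of the replicate wells pass the set limit; inactive = fewer than half of replicates pass the limit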;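 note: 0% = DMSO wells and 100% = Ran loaded with GDP instead of GTP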
MEX-5 binding: C. elegans MEX-5 TCR-2 RNA binding activity. hit rate 0.38% among 300,000. activity score (negative = inhibition of binding), % at 10 µM. AID 1832. Q9XUB2. MEX-5/FITC-TCR2 RNA binding, fluorescence polarization; active compounds read low;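 active = inhibition past about -25% in most replicates, and total fluorescence under double the plate's negative control median, limit read from the data; inconclusive = replicates evenly split on the limit, or fluorescence at least double controls; inactive = too little inhibition in most replicates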;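 note: 0% = DMSO and -100% = 5 µM competing unlabeled TCR2 RNA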
Target sequence (Q9XUB2 whole entry, looked up): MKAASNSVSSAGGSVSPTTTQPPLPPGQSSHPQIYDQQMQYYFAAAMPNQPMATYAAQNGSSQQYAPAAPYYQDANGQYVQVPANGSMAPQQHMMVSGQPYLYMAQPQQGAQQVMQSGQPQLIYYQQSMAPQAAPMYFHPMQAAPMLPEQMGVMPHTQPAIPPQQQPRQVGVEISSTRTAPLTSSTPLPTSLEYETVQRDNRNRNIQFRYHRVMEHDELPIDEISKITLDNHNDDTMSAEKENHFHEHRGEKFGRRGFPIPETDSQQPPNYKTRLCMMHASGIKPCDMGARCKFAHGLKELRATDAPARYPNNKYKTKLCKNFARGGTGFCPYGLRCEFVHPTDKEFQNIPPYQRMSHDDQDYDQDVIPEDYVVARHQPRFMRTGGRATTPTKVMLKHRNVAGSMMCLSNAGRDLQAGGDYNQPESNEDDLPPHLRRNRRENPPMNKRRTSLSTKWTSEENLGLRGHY
KLK7 zymogen act: proKLK7 (human) activation, primary screen. activation, % at 7 µM. hit rate 0.9% among 370,000. purified proKLK7, EDANS-DABCYL substrate fluorescence; 100% is mature enzyme control, 0% vehicle. P49862;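 active = activation above the mean of all tested compounds plus 3 SD, computed per campaign excluding outliers beyond control limits, cut at about 13% in these data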
An asterisk follows results filed as active; ? = inconclusive; / = no result given. Most compounds without a hit are left out; they make up all but 2.1% or so of the library.

SMILES	Runt-CBFb FRET	Runt-SMMHC FRET	RanGTP-Impb inh	MEX-5 binding	KLK7 zymogen act
COc1ccccc1/C=C1\SC(=S)N(CCC(=O)NC2=NCCS2)C1=O	-19	-59	0	-63*	0
Cc1cccn2c(=O)c(/C=C(\C#N)C(=O)NCc3ccco3)c(N3CCC(C(N)=O)CC3)nc12	71*	/	3	-1	1
O=C1c2ccccc2NC(c2ccccc2)N1NS(=O)(=O)c1ccccc1 (configuration not stated)	1	5	2	2	2
O=C(O)CCC(=O)NNc1nc(-c2ccccc2)c2cc(Cl)ccc2n1	/	/	4	-44*	-1
COc1ccc(C2c3ccc(O)cc3Oc3ncn(Cc4ccco4)c(=N)c32)cc1 (configuration not stated)	97*	28	3	-10	-1
CCN(CCn1cccn1)C(=O)c1ccc(OC2CCN(C(=O)CCOC)CC2)cc1	/	/	/	/	-1
CC1CCc2sc3ncn4nc(C(=O)NCc5ccco5)nc4c3c2C1 (configuration not stated)	-2	-4	120*	0	-2
Cc1ccc(C2C(C#N)=C(N)Oc3cc(N)ccc32)cc1 (configuration not stated)	/	/	90*	-1	-1
CN1C(=O)[C@@](O)(c2cn(C)c3ccccc23)c2cc(F)ccc21	/	/	/	/	0
CCOC(=O)C(NC(C)=O)C(=O)Nc1c(C)cccc1C (configuration not stated)	-2	-3	?	-1	0
O=C(Nc1nccs1)c1ccccc1N=Cc1ccccc1	19	58*	7	0	42*
O=C(O)c1ccc(NC2(C(=O)O)CCCC2)cc1	/	/	/	/	0
Cc1cc(C)c2nc3sc(C(=O)N4CCOCC4)c(N)c3cc2c1	16	-70	-8	2	2
Cc1ccc(/C=C2/Sc3ccc(C(=O)N4CCN(c5ccccn5)CC4)cc3NC2=O)cc1	/	/	?	-61*	0
Cc1ccc(Cn2c(=N)c(C(=O)NC3CCCC3)cc3c(=O)n4ccccc4nc32)cc1	/	/	-1	-2	/
CCOCCCn1c(=NC(=O)c2ccc(OC)c(OC)c2)c(C#N)cc2c(=O)n3cccc(C)c3nc21	106*	143*	86*	?	/
Oc1c(C=NCc2ccccc2)sc2ccccc12	20	64*	?	-1	1
CC(C)OC(=O)c1sc2nc(-c3ccccc3)ccc2c1N	-1	4	20*	-2	-3
CC1=CCC[C@H]2[C@H](C1)C(=O)C[C@@H](C)[C@]2(C)CC/C(=C/CO)CO	/	/	/	/	-1
CN(C)S(=O)(=O)c1cccc(NC(=O)c2ccccc2SCC(=O)N2CCCC2)c1	/	/	/	/	0
N#Cc1ccc(Oc2cnccn2)cc1	/	/	27*	-1	0
O=c1cc(CO)oc(CN2CCN(CCO)CC2)c1O	-1	-2	6	-1	-1
CN(C)/C=N/c1nc2nccc(-c3ccccn3)n2n1	-1	-4	1	1	12
Cc1ccc(C(=O)NNc2cc(=O)n(C)c(=O)n2C)cc1C	20	49	28*	1	1
C=CCNC(=O)/C(C#N)=C/c1c(N2CCCCCC2)nc2ccccn2c1=O	/	/	4	2	5
SMILES	Runt-CBFb FRET	Runt-SMMHC FRET	RanGTP-Impb inh	MEX-5 binding	KLK7 zymogen act
COc1ccc(-c2cn3cccnc3n2)cc1NC(=O)c1cc(OC)c(OC)c(OC)c1	-1	-3	-1	0	5
CCOC(=O)c1c(C)[nH]c(C(=O)COC(=O)c2ccco2)c1C	/	/	/	/	1
COc1ccc(Cn2cc(CN3[C@H](Cc4ccccc4)COc4cc(Br)ccc4S3(=O)=O)nn2)cc1	/	/	/	/	1
CC(C)(C)N1Cc2nnn(CC3CCCCC3)c2-c2ccccc2S1(=O)=O	/	/	/	/	0
CCCNC(=O)c1ccc2c(=O)c(O)c(-c3cccc(Br)c3)[nH]c2c1	-204	-140	-47	-84*	-104
CCCCOc1ccc(C(=O)NC2CCCCN(CCC)C2=O)cc1 (configuration not stated)	/	/	/	/	0
Cc1cccc2c1-c1sc(C(=O)Nc3nccs3)cc1CO2	-20	25	22*	0	-263
COc1ccc(N2CCN(c3nc4ccccc4n3CC(=O)c3ccccc3)CC2)cc1	-2	-5	9	1	1
Cc1ccc(NC2CCCN(C(=O)c3ccoc3C)C2)cc1C (configuration not stated)	/	/	0	0	-1
Cc1ccc2nc(NCc3ccccc3)c(C#N)cc2c1	42	83	38*	0	-3
CN1CCN(c2ncnc3c2ncn3[C@H]2CN(Cc3cccs3)C[C@@H](CO)O2)CC1	/	/	/	/	-1
CCSc1ccc(-c2nn(-c3ccccc3)cc2/C=C(/C#N)C(=O)NCCCOC)cc1	24	60*	/	/	-1
Oc1ccc2ccccc2c1/C=N/Nc1nnc(-c2ncc[nH]2)c2ccccc12	-36	-156	3	-35*	0
CCOc1ccc2c(C)c(Cl)c(=O)oc2c1	1	-1	3	-2	5
CC(C)(C)c1ccc(-c2nnc(SCC(=O)c3ccc([N+](=O)[O-])cc3)n2-c2ccc(Cl)cc2)cc1	/	/	/	/	1
N#CC1=C(N)Oc2cc(N)ccc2C1c1cc(Br)cs1 (configuration not stated)	/	/	-9	0	0
CCOC(=O)/C(C#N)=C/c1c(N2CCN(c3ccccc3)CC2)nc2c(C)cccn2c1=O	/	/	-5	-1	0
O=C(NCCCN1CCC(Cc2ccccc2)CC1)c1ccc(CS(=O)c2ccccc2Cl)o1 (configuration not stated)	/	/	/	/	0
O=C(O)CN1C(=O)C2C3CC(C2C1=O)C1C(c2ccc(Cl)cc2)c2sc(=O)[nH]c2SC31 (configuration not stated)	42	27	73*	0	4
COCCN1C=C(C(=O)OC)C(c2ccccc2C(F)(F)F)C(C(=O)OC)=C1	122*	82*	56*	1	-17
COc1ccc(C(=O)NCCc2nnc3ccc(SCC(=O)N4CCOCC4)nn23)cc1	/	/	4	1	0
COC(=O)c1ccc(/C=N\NC(=O)c2c(C)nc3ccc(Cl)cn23)cc1	/	/	8	-1	/
CCCCCCNC(=O)N[C@@H](C(=O)NCCC[C@H]1CN2C(=NC[C@@H]2Cc2ccccc2)N1CCc1cccc(OC)c1)C(C)C	37	63*	2	-4	/
CCc1cc[n+](-c2nc3ccccc3nc2[N-]S(=O)(=O)c2ccc(Br)s2)cc1	-9	69*	41*	?	-1
Cc1cc2oc(=O)cc(CN3CCOCC3)c2cc1C(C)C	/	/	1	1	-1
COc1ccccc1CCn1cnc(Cc2ccccc2)c1C(C)C	/	/	/	/	1
CN1/C(=C/C=C(/C#N)C(N)=O)C(C)(C)c2ccccc21	61*	-14	115*	9	1
CCCc1cc(=O)oc2c(C)c(OCC(=O)NCCCn3ccnc3)ccc12	/	/	1	1	0
O=S1(=O)N[C@H](Cc2ccccc2)COc2cc(Br)ccc21	/	/	/	/	0
